Rows were chosen to be rich in hits. Some 1.8% of all compounds tested hit in one or more screens of this group.
AI-2 QS modul – modulates the Vibrio harveyi AI-2 quorum sensing system. Vibrio harveyi JMH597 AI-2 luminescence/OD600 ratio, 9 h; active compounds read low; strain lacks LuxN and CqsS sensors; 0 = neutral-control median. AID 2094. activity change, % at 7.5 µM. actives 0.4% (n = 300,000); in the data active means activity change below about -75%, passing the limit was not always enough; inconclusive means no clear call, values can overlap the other calls;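 further: luminescence divided by OD600 gain over 9 h not by final OD600 alone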
ATG4B inh – blocks human ATG4B protease cleavage of LC3 substrate; AID 504462; actives 0.51% (n = 340,000); Q9Y4P1; ATG4B cleavage of LC3-PLA2, NBD-HPC fluorescence, 1 h; inhibition, % at 8.33 µM; in the data active means inhibition above about 40%
LANA-H2B inh – blocks KSHV LANA binding to histone H2A/H2B. cell-free LANA-H2A/H2B peptide, fluorescence polarization. inhibition, % (concentration not given with the values). actives 0.6% (n = 320,000). AID 2629; in the data active means inhibition mostly above about 10%, no sharp cut-off; inactive means mostly below about 6.7%
HKDC1 inhibitor – HKDC1 (human) hexokinase inhibition; recombinant HKDC1, G6PDH/diaphorase resazurin coupled fluorescence; inhibition, % at 20 µM; actives 0.16% (n = 340,000);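 active means inhibition above about 35% when tested at 20 µM, limit read from the data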
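Test system: recombinant HKDC1 (HK5) hexokinase enzyme, produced in-house / Doses: 20 µM test compound, 1% DMSO / Timing: 90 min, room temperature / Detection: G6PDH/diaphorase-coupled fluorescence, 1 mM NADP, 100 µM resazurin, 525/613 nm / Control set: DMSO wells with and without enzyme mix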
HDAC3 inh – inhibitors of human histone deacetylase 3. recombinant HDAC3, fluorogenic peptide/trypsin coupled, fluorescence. inhibition, % at 8.3 µM. AID 2718. O15379. actives 0.15% (n = 320,000); in the data active means inhibition above about 26%, passing the limit was not always enough; inconclusive means no clear call, values can overlap the other calls
Target sequence (O15379 whole entry, looked up): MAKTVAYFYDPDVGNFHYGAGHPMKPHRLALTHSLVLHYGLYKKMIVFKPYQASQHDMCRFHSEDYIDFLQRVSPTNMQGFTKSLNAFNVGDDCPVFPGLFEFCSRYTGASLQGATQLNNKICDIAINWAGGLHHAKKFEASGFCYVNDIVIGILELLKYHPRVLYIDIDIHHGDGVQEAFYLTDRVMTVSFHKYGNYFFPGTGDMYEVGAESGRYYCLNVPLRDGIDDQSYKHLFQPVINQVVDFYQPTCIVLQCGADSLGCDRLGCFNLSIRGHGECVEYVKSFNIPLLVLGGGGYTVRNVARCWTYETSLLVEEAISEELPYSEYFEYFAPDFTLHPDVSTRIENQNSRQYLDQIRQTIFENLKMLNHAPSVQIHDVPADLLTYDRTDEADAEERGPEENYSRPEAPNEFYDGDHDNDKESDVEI
A1 inh – inhibitors of the anti-apoptotic protein A1, read as caspase activation; AID 2462; actives 0.066% (n = 330,000); MEF A1-2A-BIM cells, Caspase-Glo 3/7 luminescence, 3 h; percent of clofoctol response, vehicle zero; caspase activation, % (no concentration beside the values);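 active means over half of replicate activation scores above 10%, or exactly half above 10 with the replicate mean above 10; inconclusive means replicate mean below 10 yet half the replicates above 10; inactive means over half of replicates below 10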
ATG4B conf – ATG4B (human) inhibition, single-dose confirmed | actives 92% (n = 320) | shares compounds with ATG4B inh | inhibition, % at 8.33 µM | ATG4B protease fluorescent substrate cleavage assay | AID 504757; in the data active means inhibition above about 39%
PLA2 ctr – inhibits human PLA2, flagging false ATG4B inhibitors. actives 66% (n = 1,600). AID 588402. shares compounds with ATG4B inh. purified PLA2, NBD-C6-HPC fluorescence, 45 min. inhibition, % at 8.33 µM; in the data active means inhibition above about 50%
Target sequence (P04054 whole entry, looked up): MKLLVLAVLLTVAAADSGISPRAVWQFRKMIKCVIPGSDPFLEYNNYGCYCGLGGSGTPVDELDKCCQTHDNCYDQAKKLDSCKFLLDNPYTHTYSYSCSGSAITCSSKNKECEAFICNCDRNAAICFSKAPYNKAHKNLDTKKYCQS
Large screens that a line does not name were inactive (follow-up assays come after a bar, where shown).

Cc1nc(NC(=O)CSc2cc(C)c3ccccc3n2)c(Cl)cc1Cl	ATG4B inh 40.7 | PLA2 ctr inactive
COC(=O)c1[nH]c(=O)c2ccccc2c1OCc1ccccc1	none
O=C(Nc1ccc(N2CCCCCC2)cc1)c1ccccc1Cl	ATG4B inh 51.0 | PLA2 ctr inactive
COc1cccc(N2CCN(Cc3nnnn3C3CCCCC3)CC2)c1	none
Cc1nn(CCCC(=O)Nc2cc(Oc3ccccc3)cc([N+](=O)[O-])c2)c(C)c1[N+](=O)[O-]	ATG4B inh 53.2 | PLA2 ctr 63.0
COc1ccccc1NS(=O)(=O)c1ccc2oc(SC(C)C(=O)N3CCNC3=O)nc2c1 (stereo not given)	none (no result: AI-2 QS modul)
COc1ccccc1C(=O)Nc1cc2c(cc1C(=O)O)OCCCO2	none
Cc1ccc(S(=O)(=O)N2CCN(C(=O)/C=C/c3ccccc3)CC2)cc1C	none (no result: AI-2 QS modul, LANA-H2B inh, HDAC3 inh, A1 inh)
CC(C)CCn1c2ccccc2c2cc(CC(N)=O)ccc21	ATG4B inh 68.0 | PLA2 ctr 77.2
O=C(CNCc1ccccc1Cl)NCc1ccco1	none
O=C(COC(=O)c1ccccc1Nc1ccccc1)c1ccccc1	ATG4B inh 53 | PLA2 ctr 52
COc1cc(NS(=O)(=O)c2ccc(NC(=S)NC(=O)/C=C/c3ccco3)cc2)ncn1	ATG4B inh 56 (no result: LANA-H2B inh, HDAC3 inh, A1 inh) | ATG4B conf 46 | PLA2 ctr inactive
O=c1c2ccccc2nc(SCc2ccc([N+](=O)[O-])cc2)n1-c1ccccc1	ATG4B inh 40 | PLA2 ctr inactive
COc1cc(C(=O)NCCOc2ccccc2C)cc(OC)c1OC	none
OCC[C@H]1C[C@@H](O)[C@H](O)[C@@]2(CCCCO2)O1	none
CCOC(=O)CSc1nc2ccccc2c(=O)n1CC(C)C	ATG4B inh 57.4 | PLA2 ctr 56.4
Cc1nc(NC(=O)c2ccccc2)sc1-c1csc(NCCc2ccccc2)n1	HDAC3 inh inconclusive
COc1ccc(-c2nnc(SCC(=O)N/N=C/c3ccccc3C(=O)O)n2-c2ccccc2)cc1	none (no result: HDAC3 inh)
COc1ccc(C2CC(O)(c3ccccc3)Oc3c(C)ccc(C)c32)cc1 (stereo not given)	ATG4B inh 56 | PLA2 ctr 65
O=C(NCc1ccccn1)c1ccccc1OCc1ccc(F)cc1	none
Cc1cccc(/C=C/c2onc(C)c2S(=O)(=O)N2CCC(C(=O)N3CCCCCC3)CC2)c1	ATG4B inh 40.4 | PLA2 ctr 52.4
CCOc1ccc(C(=O)Nc2ccccc2-c2ccccc2)cc1Cl	ATG4B inh 45 | PLA2 ctr inactive
Cc1ccc2c(c1)nnn2C1CCN(S(=O)(=O)c2ccc(C(=O)N3C(C)CCCC3C)cc2)CC1 (stereo not given)	none
Cc1ccc(C)c(Oc2cc(NC(=O)CCCn3nc(C)c([N+](=O)[O-])c3C)cc([N+](=O)[O-])c2)c1	ATG4B inh 64.8 (no result: LANA-H2B inh, HDAC3 inh) | PLA2 ctr 63.9
COc1ccc2[nH]c(C(=O)N3CCc4ccccc4C3)c(C)c2c1	ATG4B inh 62 | PLA2 ctr 64
Cc1ccc(S(=O)(=O)Nc2ccccc2C(=O)Nc2nc(-c3ccc(F)cc3)cs2)cc1	ATG4B inh 47.5 (no result: LANA-H2B inh, HDAC3 inh) | PLA2 ctr 59.6
COC(=O)C1CN(C(=O)COc2ccc(C)cc2)c2ccccc2O1 (stereo not given)	none
Cn1cc(CCC(=O)N2CCCC(CCC(=O)NCc3ccc(F)c(F)c3)C2)cn1 (stereo not given)	ATG4B inh 42 | PLA2 ctr inactive
CCNC(=O)c1ccccc1CCc1ccccc1	none
CC(=O)c1cccc(NC(=O)C2C3C=CC(C3=C(c3ccccc3)c3ccccc3)C2C(=O)O)c1 (stereo not given)	ATG4B inh 78.9 | PLA2 ctr 90.4
O=C(O)c1cc2c(cc1NC(=O)c1ccccc1OC(F)F)OCCCO2	ATG4B inh 44.0 | ATG4B conf 58.2 | PLA2 ctr inactive
CCOc1ccc(Br)cc1S(=O)(=O)Nc1cccc(S(=O)(=O)N2CCOCC2)c1	none (no result: AI-2 QS modul, LANA-H2B inh, HDAC3 inh, A1 inh)
Cc1ccc(S(=O)(=O)N(C)CC(=O)Nc2ncccc2C)cc1	none
COc1cc(C(=O)N/N=C/c2coc3ccc(Cl)cc3c2=O)ccc1O	ATG4B inh 51, HDAC3 inh 96 | ATG4B conf inactive | PLA2 ctr inactive
O=C1COc2ccc(S(=O)(=O)N3CCCC3)cc2N1	none
O=C(COc1ccccc1Cl)N1CCN(c2ccccn2)CC1	ATG4B inh 92 | PLA2 ctr inactive
O=C(NCCc1ccc(Cl)cc1Cl)c1ccc2nc[nH]c2c1	ATG4B inh 42.5 | PLA2 ctr 51.0
CC(C)C(=O)NC(c1ccccc1)c1cc([N+](=O)[O-])c2cccnc2c1O (stereo not given)	none
CC1CCCN(C(=O)c2ccc3c(=O)n(Cc4ccc5c(c4)OCO5)c(=S)[nH]c3c2)C1 (stereo not given)	ATG4B inh 85 | PLA2 ctr 62
O=C1c2cccc3c([N+](=O)[O-])ccc(c23)C(=O)N1c1ccccn1	none
COC(=O)C1=C(C)Nc2nc(SCc3ccccc3)[nH]c(=O)c2C1c1cccs1 (stereo not given)	ATG4B inh 53 | PLA2 ctr inactive
CSc1nc2cc(Oc3cccc(Cl)c3Cl)c(Cl)cc2[nH]1	ATG4B inh 65, HDAC3 inh 29 | PLA2 ctr 77
Cc1ccc(OCc2cc(C(=O)NC(C)Cc3cccnc3)no2)cc1C (stereo not given)	none
Oc1ccccc1C1CCCCC1c1ccccc1 (stereo not given)	ATG4B inh 52, A1 inh inconclusive | PLA2 ctr inactive
CCCOc1ccc(OCCSc2ncccn2)cc1	none
Cc1ccc(NC(=S)NNC(=O)CSc2nc3ccccc3c(=O)n2-c2ccc(C)cc2)cc1	ATG4B inh 88 | PLA2 ctr 93
CCO[C@H]1OC(C(=O)NCc2nc3ccccc3[nH]2)=C[C@@H](C)[C@@H]1CCCO	none
CC1CCCCC1NC(=O)NC(=O)COC(=O)c1ccc(OC(F)F)cc1 (stereo not given)	none (no result: AI-2 QS modul, LANA-H2B inh, HDAC3 inh, A1 inh)
O=S1(=O)N(Cc2ccccc2F)CCCN1Cc1c(F)cccc1Cl	ATG4B inh 67.9 | PLA2 ctr 82.5
O=C(NCc1ccc(Cl)cc1Cl)C1CCN(S(=O)(=O)c2ccc3c(c2)OCCCO3)CC1	ATG4B inh 42 | PLA2 ctr 55
CC(C)(C)c1cc(=O)[nH]c(SCc2ccccc2Cl)n1	ATG4B inh 50.4 | PLA2 ctr 51.5
N=C(N)c1ccc(N=Nc2c(O)ccc3c2[nH]c2ccccc23)cc1	ATG4B inh 86.1 (no result: AI-2 QS modul, LANA-H2B inh, HDAC3 inh, A1 inh) | ATG4B conf 38.2 | PLA2 ctr inactive
CC(=O)N1CCN(c2ccc(NC(=O)c3ccccc3Cl)cc2)CC1	none (no result: AI-2 QS modul)
